Assay outcomes: PubChem, several laboratories
SF-1 act: activates the human nuclear receptor SF-1. Q13285. CHO-K1 Gal4-SF-1 LBD luciferase reporter; % increase over DMSO SF-1-specific signal. hit rate 1.9% among 65,000. activation, % at 10 µM;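 active = activation above the mean activation of all tested compounds plus 3 SD, cut at about 50% in these data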
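Test system: CHO-K1 cells with Gal4–hSF-1 LBD chimera plus Gal4-driven luciferase; Input: 4,000 cells/well; Compound: 10 µM only; Times: 20 h compound treatment, 37 °C; Measured by: steady-glow luciferase luminescence, read after 15 min reagent incubation; Measure: percent activation versus DMSO; Control set: DMSO and mock-transfected background; Replicates: one test per compound.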
PTK2B oligo ant: Pyk2 (human) oligomerization antagonism; Q293 cells, Pyk2 FERM NanoBiT luminescence; stronger effect = lower value; z-score (the deposit names both 25 µM and 10 µM); AID 1347419; hit rate 0.83% among 99,000; Q14289;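 active = Z-score of -3 or lower, scaled per plate to the spread of control and sample wells; inactive = z-score above -3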;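 note: negative z-score means lost luminescence so less FERM oligomerization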
ERb coact inh: ER-beta (human) coactivator binding inhibition; Q92731; TR-FRET ER-beta LBD / SRC1-Cy5 peptide binding; receptor agonist-loaded with 1 µM estradiol; inhibition, % at 25.6 µM; hit rate 1.3% among 86,000; AID 633;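 active = compounds whose percent inhibition of the receptor-coactivator binding signal exceeds about 50% in the single-dose screen, limit read from the data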;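 note: 0% = receptor plus peptide wells without compound and 100% = peptide-only wells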
RORA act: activators of human nuclear receptor RORA; CHO-K1 Gal4-RORA LBD luciferase reporter, luminescence; percent increase over mock-subtracted basal signal; activation, % at 10 µM; hit rate 1.5% among 65,000; P35398;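 active = activation above the mean of all tested compounds plus 3 SD, cut at about 49% in these data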;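 note: 0% = DMSO-treated RORA cells and 100% = added signal equal to DMSO minus mock-transfected cells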
ERa SRC1 pot: enhances coactivator binding to human estrogen receptor alpha; P03372; TR-FRET ERalpha-LBD/SRC-Cy5 coactivator binding, 2 h; 100 = basal binding, no effect; coactivator binding (% of control), % at 25.6 µM; hit rate 1.3% among 86,000; in the data active = activity above about 200%;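 note: binding measured in presence of low estradiol as agonist stimulus; 0% = peptide alone without receptor and 100% = receptor with peptide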
Target sequence (P03372 whole entry, looked up, the tested form may be a part): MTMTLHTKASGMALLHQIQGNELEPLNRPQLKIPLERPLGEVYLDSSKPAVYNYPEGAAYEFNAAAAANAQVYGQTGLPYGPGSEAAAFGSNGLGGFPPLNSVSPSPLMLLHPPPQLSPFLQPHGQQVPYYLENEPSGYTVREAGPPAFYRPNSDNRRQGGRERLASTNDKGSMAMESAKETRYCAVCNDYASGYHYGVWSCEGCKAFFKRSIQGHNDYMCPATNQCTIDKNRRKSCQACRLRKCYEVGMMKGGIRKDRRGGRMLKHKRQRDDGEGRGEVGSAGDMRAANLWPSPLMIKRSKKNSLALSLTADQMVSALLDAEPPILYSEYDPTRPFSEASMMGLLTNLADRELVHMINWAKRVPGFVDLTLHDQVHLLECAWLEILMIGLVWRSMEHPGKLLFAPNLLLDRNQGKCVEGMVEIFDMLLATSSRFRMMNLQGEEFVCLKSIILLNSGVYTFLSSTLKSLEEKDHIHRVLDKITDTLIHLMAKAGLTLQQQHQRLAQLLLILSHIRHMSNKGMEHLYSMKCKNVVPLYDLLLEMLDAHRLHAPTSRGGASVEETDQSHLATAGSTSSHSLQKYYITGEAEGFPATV
ERa coact inh: blocks coactivator binding to human estrogen receptor alpha; P03372; TR-FRET ER-alpha LBD / SRC-1 peptide, estradiol-bound; inhibition, % at 25.6 µM; hit rate 1.7% among 86,000; in the data active = inhibition above about 50%;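 note: 0% = receptor plus peptide control and 100% = peptide only without receptor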
Numbers without * were called inactive; · = no result shown; [ ] = another dose, or the depositor's remark. An excerpt weighted towards active compounds, which were near 4.8% of everything screened.

SMILES	SF-1 act	PTK2B oligo ant	ERb coact inh	RORA act	ERa SRC1 pot	ERa coact inh
COc1ccc(NC(=O)COC(=O)c2cc(OC)c(OC)cc2NC(=O)c2ccco2)cc1OC	·	-0.51	·	·	·	·
CCOC(=O)c1c(-c2cccs2)csc1NC(=O)CN(CC)CC	·	-3.62*	-8.9	·	96.8	-0.7
CCCCC(=O)NC(c1cccc([N+](=O)[O-])c1)c1c(OC(C)=O)ccc2ccccc12 (configuration not stated)	·	-4.27*	-3.4	·	79.7	5.9
Brc1cccc(CN2CCCCCCC2)c1	·	0.01	-22.9	·	106.1	-10.6
Cc1nc2ccccc2n2c(O)c(CC(=O)O)cc12	-4.6	0.26	58.4*[fluorescence artefact?]	-2.2	55.1	40.9
CCN(CC)S(=O)(=O)c1ccc(C(=O)NCc2cccs2)cc1	·	-0.85	·	·	·	·
CC(=O)NC1(C(F)(F)F)C(=O)Nc2c1c(=O)n(C)c(=O)n2C (configuration not stated)	-8.6	0.93	3.8	-10.1	100.0	-4.6
O=C(c1cnn(-c2nc3ccccc3s2)c1)c1ccccc1O	35.7	-1.31	·	51.9*	·	·
COc1ccc(N2Cc3cccc(C(=O)N4CCOCC4)c3C2=O)cc1	-5.2	0.01	1.3	18.0	113.2	4.9
Cc1ccc2cc3cc(C(=O)N4CCCCC4C)oc3nc2c1 (configuration not stated)	64.9*	-1.4	3.6	26.9	112.7	0.8
CCCSc1nnc(-c2c[nH]c3ccccc23)n1C	51.6*	·	5.5	30.3	85.8	12.5
C=CCc1c(OC)ccc2ccc(=O)oc12	·	1.07	·	·	·	·
Cn1c(=O)[nH]c(=O)c2[nH]c(N(Cc3ccccc3)Cc3ccccc3)nc21	15.4	-3.22*	-0.2	19.3	99.4	18.9
Cc1sc(NC(=O)c2ccc(Cl)s2)c(C(N)=O)c1C	100.9*	-1.31	23.4	65.5*	116.5	29.9
COc1ccc2c(c1)c(=O)oc1cc(OCC(=O)N3CCc4ccccc4C3)ccc12	·	1.77	62.0*	·	237.0*[fluorescence artefact?]	70.5*[fluorescence artefact?]
Nc1[nH]n(-c2ccccc2)c(=O)c1N=Nc1ccccc1[N+](=O)[O-]	·	-0.58	52.0*	·	9.0	88.4*[fluorescence artefact?]
COC(=O)c1ccccc1NC1=C/C(=N\S(=O)(=O)c2cccs2)c2ccccc2C1=O	·	-4.96*	5.7	·	94.5	2.1
CCN(CC)CC(=O)Nc1ccc(-c2nc3cc(NC(=O)CN(CC)CC)ccc3o2)cc1	8.5	0.06	3.5	-14.1	82.8	11.7
Cc1ccccc1-n1c(SCc2c(C)noc2C)nnc1-c1c[nH]c2ccccc12	-0.9	-3.45*	0.9	-10.0	105.1	-2.5
CCOc1ccc(NS(=O)(=O)c2cc(OC)ccc2OC)cc1	·	-1.44	-25.0	·	112.0	-9.2
CCOC(=O)C1=C(C)NC2=C(C1c1ccc([N+](=O)[O-])cc1)S(=O)(=O)c1ccccc12 (configuration not stated)	·	-3.05*	·	·	·	·
COC(=O)c1ccccc1S(=O)(=O)Nc1ccc2cn[nH]c2c1	27.3	-0.38	3.6	9.8	101.8	-3.5
O=c1/c(=C/c2ccco2)sc2n1CN(c1ccccc1)CN=2	·	-0.2	-14.6	·	112.1	-5.7
CC1(C)CC(=O)C2=C(C1)N(Cc1ccco1)C(=O)C2(NC(=O)C1CCCCC1)C(F)(F)F (configuration not stated)	9.9	0.43	-0.9	-2.5	108.6	8.8
COc1ccc(-c2cc(C(=O)Nc3ccc(C)cc3)no2)cc1	-5.5	0.13	14.9	-2.7	82.7	11.2
SMILES	SF-1 act	PTK2B oligo ant	ERb coact inh	RORA act	ERa SRC1 pot	ERa coact inh
CC(=O)c1ccc(Nc2ncnc3c2oc2ccccc23)cc1	89.0*	0.07	46.2	22.8	346.2*[fluorescence artefact?]	45.0
CCN(CC)C(=O)CNC(=S)N(CCCN1CCOCC1)Cc1cccs1	·	1.19	·	·	·	·
COC(=O)c1cc(Br)c(=O)n(Cc2ccc(OC)c(OC)c2)c1	-5.0	-0.07	7.6	17.0	101.2	6.4
COc1ccc2c(c1)C(=O)c1ccccc1CO2	·	0.65	19.3	·	96.4	-3.6
CC(C)(C)c1ccc(C(=O)N2CCC(C(=O)NCc3ccncc3)CC2)cc1	24.8	2.38	-7.6	59.6*	106.5	-6.8
O=C(c1ccc(Cl)cc1)N1CCN(c2ccc([N+](=O)[O-])c(NCc3cccnc3)c2)CC1	·	-3.31*	·	·	·	·
Cn1cnnc1SCC(=O)Nc1sc2c(c1C(N)=O)CCC2	-9.9	0	93.2*[fluorescence artefact?]	-0.7	12.7	94.0*[fluorescence artefact?]
c1ccc(-n2ncc3c(NC4CCCCCC4)ncnc32)cc1	91.0*	·	-6.1	77.1*	122.4	-4.8
CCOC(=O)C1CCN(S(=O)(=O)Cc2ccccc2)C1=O (configuration not stated)	32.1	-0.43	68.2*[fluorescence artefact?]	-16.4	116.2	-8.1
O=S(=O)(NCc1csc(-c2cccnc2)n1)c1ccc(Cl)s1	·	·	53.5*	·	40.5	65.0*
O=C(CN1C(=O)CCS(=O)(=O)c2ccccc21)Nc1cccc(F)c1	9.8	0.71	0.1	-13.3	119.1	-1.0
CC(C)C(=O)NC(c1ccccc1Cl)c1c(O)ccc2ccccc12 (configuration not stated)	·	-3.81*	·	·	·	·
O=C1c2ccccc2C(Nc2ccc3c(c2)OCCO3)N1Cc1ccc2c(c1)OCO2 (configuration not stated)	0.8	·	-8.4	-33.5	98.9	-0.4
O=C(Nc1cccc(-c2cnc3ccccc3n2)c1)c1ccccc1	·	0.08	·	·	·	·
O=C(N/C(=C\c1ccc(Br)cc1)c1nc2ccccc2[nH]1)c1ccco1	·	-0.39	·	·	·	·
CC(C)Cn1c(N)c(C(=O)CSc2nnnn2-c2ccc(Cl)cc2)c(=O)n(C)c1=O	-5.2	·	-1.5	-4.5	326.9*	24.9
Cc1cc(C(=O)CSc2nnc(-c3ccco3)o2)c(C)n1-c1ccc2c(c1)OCCO2	7.2	-0.31	8.5	19.8	116.8	-6.1
CCN(CC)C(=O)c1sc2nc(-c3ccc(OC)cc3)cn2c1C	80.0*	-0.89	-12.4	98.2*	100.7	-72.9
Cc1ccc(-n2c(SCC(=O)NCc3ccco3)nc3sc4c(c3c2=O)CC(C)(C)SC4)cc1	·	-0.52	14.4	·	139.4	4.9
COc1ccc2nc(NC(=O)c3cc(C)oc3C)sc2c1	·	0.49	4.1	·	207.7*	12.2
O=C(CN1C(=O)COc2ccc(Cl)cc21)N1CCc2ccccc21	-5.5	0.44	15.7	-18.2	116.8	1.5
CCOc1ccc(OCC)c(NC(=O)C2CCN(c3ncccn3)CC2)c1	-10.4	1.06	3.6	12.2	106.2	-7.5
CCCCSc1nc2c(cnn2-c2ccc(F)cc2)c(=O)[nH]1	-12.6	·	32.0	30.8	209.4*[fluorescence artefact?]	27.8
CCOC(=O)c1cnc(-c2ccccc2)nc1N	63.8*	-0.16	-3.8	47.7	111.6	8.6
CC(C)C(=O)N1C2CCC1CC(O)(c1ccc(F)cc1)C2 (configuration not stated)	·	0.93	-17.6	·	101.2	-9.3
COc1ccc(C2CC(c3ccccc3)Nc3nc(NC(=O)c4ccco4)nn32)cc1 (configuration not stated)	3.5	-3.7*	0.6	-21.6	102.6	-3.1
CC(=O)C(C)Oc1ccc2c3c(c(=O)oc2c1C)CCCC3 (configuration not stated)	6.7	-0.28	-26.1	59.5*	105.9	-18.9
Cc1ccc(-c2nc3ccccc3[nH]2)cc1NC(=O)c1ccc2c(c1)OCO2	·	-1.79	·	·	·	·
